Among the data in ChEMBL document CHEMBL1156621, “Synthesis and cellular effects of cycloterpenals: cyclohexadienal-based activators of neurite outgrowth” (2008) are Activity and MIC values, retold here.

The source made the active and inactive calls.

The MIC is the smallest concentration in the dilution series that meets the test's criterion for growth inhibition. The low end stands for greater potency, the high end for weaker potency.

The test system of one experiment is Jurkat. The experiment can be described thus: Growth inhibition of human Jurkat T cells at 1 ug/mL after 24 hrs. The experiment is classed as functional, cell-based. The method, boiled down: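 Cells kept in RPMI 1640 with 10% FBS at 37 °C, 5% CO₂. Harvested, counted and seeded at 200,000 cells/well (1 mL) in 48-well plates, then compound added. After 24 h incubation the cells were pelleted, washed in PBS and lysed. Lysate relative fluorescence measured on a fluorometer.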

For experiment [1], the system named is PC-12. The experiment can be described thus: Induction of neurite outgrowth in rat PC12 cells at 1 ug/mL after 6 days. It is filed as functional, cell-based. The method, boiled down:
(§1)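 Rat PC12 cells (ATCC CRL 1721) grown on collagen Type IV in RPMI 1640 with 10% heat-inactivated horse serum and 5% FBS, 37 °C, 5% CO₂. Seeded at 10,000 cells/well in collagen IV 96-well plates and allowed to adhere 24 h before compound. Tested in duplicate at final 100, 10 and 1 μg/mL; absolute EtOH as control. Neurite outgrowth and intercellular connections scored visually over 2 weeks.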

For another experiment, the system named is Escherichia coli. Put plainly: Antibacterial activity against Escherichia coli after 16 hrs. It is filed as functional.
Another experiment relates to Bacillus subtilis. Put plainly: Antibacterial activity against Bacillus subtilis after 16 hrs. It is filed as functional.
The test system of a further experiment is Saccharomyces cerevisiae. The experiment can be described thus: Antifungal activity against Saccharomyces cerevisiae after 16 hrs. It is filed as functional.
The test system of experiment [2] is PC-12. Put plainly: Induction of neurite outgrowth in rat PC12 cells assessed as neural extensions at 1 ug/mL after 5 days. The experiment is classed as functional, cell-based. The method, boiled down:
as §1

For experiment [3], the system named is PC-12. The experiment can be described thus: Induction of neurite outgrowth in rat PC12 cells at 10 ug/mL after 7 days. It is filed as functional, cell-based. The method in brief:
as §1

`Cc1ccc(C2(C)CC(c3ccc(-c4ccccc4)cc3)=CC=C2C=O)o1` (stereo not drawn): the outcome in the experiment with Jurkat, in the experiment with PC-12 [1] and in the experiment on PC-12 [2] was Active. Besides, the MIC with Escherichia coli, with Bacillus subtilis and against Saccharomyces cerevisiae was more than 100 µg/mL throughout.
In the case of `O=CC1=CC=C(c2ccc(-c3ccccc3)cc2)CC1c1ccc([N+](=O)[O-])cc1` (stereo not drawn), the outcome in the experiment on Jurkat was Active. Besides, the MIC against Escherichia coli, with Bacillus subtilis and with Saccharomyces cerevisiae was more than 100 µg/mL throughout.
With `CN(C)c1ccc(C2CC(c3ccc(Cl)s3)=CC=C2C=O)cc1` (stereo not drawn), in the experiment with Jurkat, the result was Active. Moreover, the MIC against Escherichia coli, with Bacillus subtilis and against Saccharomyces cerevisiae was more than 100 µg/mL each time.
For the compound `O=CC1=CC=C(c2ccc3c(c2)Cc2ccccc2-3)CC1c1ccc([N+](=O)[O-])cc1` (stereo not drawn), the result with Jurkat was Active. Moreover, the minimal inhibitory concentration (MIC) against Escherichia coli, against Bacillus subtilis and against Saccharomyces cerevisiae was more than 100 µg/mL throughout.
As for `CN(C)c1ccc(C2CC(c3ccc4ccccc4c3)=CC=C2C=O)cc1` (stereo not drawn), the MIC against Escherichia coli, with Bacillus subtilis and against Saccharomyces cerevisiae was more than 100 µg/mL throughout. The result with PC-12 [3] was Active.
Consider `CC(C)=CCC/C(C)=C/C[C@H]1C(C)=CC=C(C=O)[C@H]1c1ccc([N+](=O)[O-])cc1`, for which the MIC against Escherichia coli, with Bacillus subtilis and against Saccharomyces cerevisiae was more than 100 µg/mL throughout.
On to `CN(C)c1ccc(C2CC(c3ccc(-c4ccccc4)cc3)=CC=C2C=O)cc1` (stereo not drawn), for which the MIC with Escherichia coli, with Bacillus subtilis and in the experiment on Saccharomyces cerevisiae was more than 100 µg/mL throughout.
With `Cc1ccc(C2=CC=C(C=O)C(C)(C)C2)o1`, the MIC in the experiment with Escherichia coli, against Bacillus subtilis and against Saccharomyces cerevisiae was more than 100 µg/mL each time.
In the case of `CC(C)=CCC1CC(C=O)=CC=C1C` (stereo not drawn), the MIC in the experiment with Escherichia coli, with Bacillus subtilis and against Saccharomyces cerevisiae was more than 100 µg/mL each time.
As to `Cc1ccc(C2=CC=C(C=O)C(c3ccc(N(C)C)cc3)C2)o1` (stereo not drawn), the MIC against Escherichia coli, with Bacillus subtilis and with Saccharomyces cerevisiae was more than 100 µg/mL each time.
`CC1=C(/C=C/C2=CC=C(C=O)C(c3ccc([N+](=O)[O-])cc3)C2)C(C)(C)CCC1` (stereo not drawn): the MIC against Escherichia coli, against Bacillus subtilis and against Saccharomyces cerevisiae was more than 100 µg/mL in each case.
`CC(C)=CCC/C(C)=C/C[C@H]1C(C)=CC=C(C=O)[C@H]1c1ccc(N(C)C)cc1`: the MIC in the experiment with Escherichia coli, in the experiment with Bacillus subtilis and with Saccharomyces cerevisiae was more than 100 µg/mL each time.
With `CC(C)=CCCc1ccc(C=O)c(-c2ccc(N(C)C)cc2)c1`, the MIC against Escherichia coli, against Bacillus subtilis and against Saccharomyces cerevisiae was more than 100 µg/mL throughout.
Consider `CC1=CC=C(C=O)C(c2ccc([N+](=O)[O-])cc2)C1` (stereo not drawn), for which the MIC against Escherichia coli, against Bacillus subtilis and against Saccharomyces cerevisiae was more than 100 µg/mL each time.
Consider `CC(C)=CC[C@H]1C(C)=CC=C(C=O)[C@H]1c1ccccc1`, for which the MIC in the experiment on Escherichia coli, in the experiment on Bacillus subtilis and with Saccharomyces cerevisiae was more than 100 µg/mL in each case.
In the case of `CC1=C(/C=C/C(C)=C/C=C/C2=CC=C(C=O)CC2)C(C)(C)CCC1`, the MIC with Escherichia coli, against Bacillus subtilis and against Saccharomyces cerevisiae was more than 100 µg/mL in each case.
In the case of `CN(C)c1ccc(C2CC(c3cccs3)=CC=C2C=O)cc1` (stereo not drawn), the MIC in the experiment with Escherichia coli, against Bacillus subtilis and against Saccharomyces cerevisiae was more than 100 µg/mL each time.
With `CN(C)c1ccc(C2CC(c3ccc4c(c3)Cc3ccccc3-4)=CC=C2C=O)cc1` (stereo not drawn), the minimum inhibitory concentration (MIC) in the experiment on Escherichia coli, with Bacillus subtilis and with Saccharomyces cerevisiae was more than 100 µg/mL in each case.
As for `CC(C)=CC[C@H]1C(C)=CC=C(C=O)[C@H]1c1ccc(N(C)C)cc1`, the MIC in the experiment on Escherichia coli, in the experiment on Bacillus subtilis and against Saccharomyces cerevisiae was more than 100 µg/mL each time.
On to `CC1C(c2cccs2)=CC=C(C=O)C1c1ccc([N+](=O)[O-])cc1` (stereo not drawn), for which the MIC against Escherichia coli, in the experiment with Bacillus subtilis and against Saccharomyces cerevisiae was more than 100 µg/mL throughout.
On to `Cc1ccc(C=O)c(-c2ccc([N+](=O)[O-])cc2)c1`, for which the MIC with Escherichia coli, against Bacillus subtilis and in the experiment on Saccharomyces cerevisiae was more than 100 µg/mL in each case.
As to `CC1=C(/C=C/C(C)=C/C=C/C2=CC=C(C=O)C(c3ccc(N(C)C)cc3)C2)C(C)(C)CCC1` (stereo not drawn), the MIC with Escherichia coli, with Bacillus subtilis and against Saccharomyces cerevisiae was more than 100 µg/mL each time.
